Measurements as given in ChEMBL document CHEMBL1914453, “1,1-Diarylalkenes as anticancer agents: dual inhibitors of tubulin polymerization and phosphodiesterase 4” (Bioorg Med Chem, 2011).

Experiments:
HCT-116 [1] = assay: Antitumor activity against human HCT116 cells xenografted in SCID mouse assessed as tumor growth inhibition at 5 mg/kg, ip once every 4 days measured twice weekly relative to control; format: functional; conditions: HCT-116, ip, 96 h, route intraperitoneal, read-out: GI
Summary of the method: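 Female SCID mice, 6–8 weeks old, inoculated s.c. in the right hind leg with 2 × 10⁶ HCT-116 cells in sterile PBS. On day 8, mice with 75–125 mm³ tumors were randomized and dosed ip in CMC-Tween vehicle (0.5% carboxymethylcellulose, 0.25% Tween 80 in water). Tumors were measured twice weekly by caliper, volume W² × L / 2, and compared with vehicle.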

Plasma = assay: Stability in human plasma assessed as formation of (E/Z)-3-(3-Amino-4-methoxyphenyl)-3-(3-ethoxy-4- methoxyphenyl)acrylonitrile by LC-MS/MS analysis; format: ADME, cell-free
Summary of the method: (§1)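 Analogs were incubated in human plasma at 37 °C and sampled at 0, 0.5, 1, 2, 3, 4, 6, 8 and 24 h. Samples were quenched in acetonitrile with 0.1% formic acid and internal standard, centrifuged, and analysed by LC–MS/MS in MRM mode on a C18 monolithic column with an aqueous acetonitrile/0.1% formic acid gradient. Percentage remaining was taken from analyte/IS peak-area ratios relative to time zero.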

HCT-116 [2] = assay: Cytotoxicity against human HCT116 cells assessed as reduction of [3H]thymidine incorporation after 72 hrs by scintillation counting; format: functional, cell-based
Summary of the method: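 HCT-116 cells were seeded 24 h before compound and treated with serial dilutions in triplicate for 72 h at 37 °C. [³H]thymidine (1 µCi per well) was added for the last 6 h, and incorporation was read by scintillation counting. IC50 came from nonlinear sigmoidal regression (top 100%, bottom 0%, variable slope). Values are means of at least three independent determinations, with SEM from the individual IC50s.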

Phosphodiesterase 4 = Phosphodiesterase 4 (Homo sapiens, UniProt P27815+Q08499+Q07343+Q08493); assay: Inhibition of human PDE4 expressed in U937 cells using [3H]cAMP as substrate after 30 mins; conditions: u-937
Summary of the method: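 PDE4 was purified from U937 human monocytic cells by gel filtration. Reactions ran in 50 mM Tris–HCl pH 7.5 with 5 mM MgCl₂, 1 µM cAMP and 10 nM [³H]-cAMP for 30 min at 30 °C. They were stopped by boiling, treated with snake venom (1 mg/ml) and separated on ion-exchange resin. Substrate consumption stayed below 15%. IC50 values are means of at least three determinations, with SEM.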

PBMC = assay: Inhibition of LPS-induced TNFalpha production in human PBMC preincubated 1 hr prior to LPS stimulation measured after 18 to 20 hrs by ELISA; format: functional, cell-based
Summary of the method: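 PBMC were isolated by Ficoll-Hypaque density centrifugation and plated at 2 × 10⁵ cells in triplicate. Compounds in DMSO (0.25% final) were added 1 h before stimulation with LPS from S. abortus equi at 1 ng/ml. After 18–20 h at 37 °C in 5% CO₂, supernatant TNF-α was measured by ELISA. IC50 values are means of at least three determinations.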

[3] = Inhibition of tubulin polymerization at 5 uM after 60 mins by spectrophotometry
[4] = Inhibition of tubulin polymerization at 10 uM after 60 mins by spectrophotometry
[5] = Stability in human plasma assessed as half life by LC-MS/MS analysis; format: ADME, cell-free; summary of the method: as §1
[6] = Solubility of the compound at pH 5 after 4 hrs by UV-Vis spectrophotometry; format: physicochemical; conditions: buffer
Summary of the method: (§2)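 A suspension of about 1 mg/mL (0.5 mL) in pH 5.0 or pH 7.4 buffer was stirred at 400 rpm for 4 h and then filtered. Concentration was determined by UV-vis plate reading (200–400 nm) against standard curves for each compound. Replicate measurements were made at pH 5.0.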

[7] = Solubility of the compound at pH 7.4 after 4 hrs by UV-Vis spectrophotometry; format: physicochemical; conditions: buffer; summary of the method: as §2
Mus musculus = assay: Toxicity in SCID mouse xenografted with human HCT116 cells assessed as reduction in body weight at 20 mg/kg, ip once daily measured after day 19 relative to control; format: organism-based, HCT-116; design: dose 20 mg/kg, route intraperitoneal; scale not given: the % may be the effect or the level left; conditions: in vivo
Summary of the method: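 SCID mice carrying s.c. HCT-116 tumors were dosed ip at 20 mg/kg once daily in CMC-Tween vehicle (0.5% carboxymethylcellulose, 0.25% Tween 80) from day 8. Health was monitored daily and body weights were compared with the vehicle group.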

HCT-116 [8] = assay: Antitumor activity against human HCT116 cells xenografted in SCID mouse assessed as tumor growth inhibition at 20 mg/kg, ip once daily measured twice weekly relative to control; conditions: HCT-116, ip, 24 h, read-out: GI
[9] = Ratio of IC50 for human PDE4 expressed in U937 cells to IC50 for human HCT116 cells; design: species or system HCT-116

| SMILES | inhibition in vivo at 5 mg/kg (HCT-116 [1]) [%] | Stability (Plasma) | IC50 (HCT-116 [2]) [µM] | IC50 (Phosphodiesterase 4) [µM] | IC50 (PBMC) [µM] | inhibition [3] [%] | inhibition [4] [%] | half-life [5] [h] | solubility at 4 h [6] [µg/mL] | solubility at 4 h [7] [µg/mL] | Activity (Mus musculus) [%] | inhibition in vivo at 20 mg/kg (HCT-116 [8]) [%] | Ratio IC50 [9] |
| --- | --- | --- | --- | --- | --- | --- | --- | --- | --- | --- | --- | --- | --- |
| CCc1c2c(nc3ccc(OC(=O)N4CCC(N5CCCCC5)CC4)cc13)-c1cc3c(c(=O)n1C2)COC(=O)[C@]3(O)CC [IRINOTECAN] | 85 | – | – | – | – | – | – | – | – | – | – | – | – |
| CCOc1cc(C(=CC#N)c2ccc(OC)c(NC(=O)CN)c2)ccc1OC.Cl | – | Stable | 0.093 | 0.4 | 0.031 | 59 | 70 | 56 | 356 | 205 | 15 | 64 | – |
| COc1cc(OC)cc(C(=C(C)C)c2ccc(OC)c(O)c2)c1 | – | – | 0.97 | > 10 | 7 | – | – | – | – | – | – | – | 10 |
